Laboratory results: ChEMBL document CHEMBL1212912, “Phenylsulfonylfuroxans as modulators of multidrug-resistance-associated protein-1 and P-glycoprotein” (J Med Chem, 2010)
Active and inactive are the calls of the source. No cut-off for these calls is given here.

Columns and labels:
[1] = target: ATP-dependent translocase ABCB1 (Homo sapiens, UniProt P08183); assay: Inhibition of MDR1 expressed in MDCK cells assessed as calcein AM accumulation by fluorescence assay; format: cell-based
Summary of the method: (§1)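 MDCK cells overexpressing MRP1 or MDR1 (P-gp) were seeded at 50,000/well and grown to confluence overnight. Compound in medium was added for 30 min at 37°C, then calcein-AM (2.5 µM final, in PBS) for 30 min. Cells were washed 3× with ice-cold PBS and fluorescence read at ex 485/em 535 nm. The increase over untreated basal level was fitted against log[dose] to give EC50.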

[2] = tested on: MDCK; assay: Inhibition of Pgp-mediated doxorubicine accumulation in MDCK cells assessed as nitreated-Pgp level at 10 uM by immunoprecipitation; format: cell-based; details: Canis lupus familiaris
[3] = target: Multidrug resistance-associated protein 1 (Homo sapiens, UniProt P33527); assay: […] MRP1 expressed in MDCK cells assessed as calcein AM accumulation by fluorescence assay; format: cell-based; summary of the method: as §1
[4] = tested on: MDCK; assay: Antiproliferative activity against MDCK cells at 10 uM by MTT assay; format: cell-based, Canis lupus familiaris; details: dog
Summary of the method: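 MDCK-MDR1 cells grown in DMEM high glucose with 10% FBS and 2 mM glutamine at 37°C in 5% CO2. Seeded at 20000 cells/well, then treated next day with compound at 10 μM with solvent controls. MTT 0.5 mg/mL added after 24 or 48 h and incubated 3 h at 37°C. Formazan dissolved in DMSO; absorbance read at 570 and 630 nm.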

ATP-dependent translocase ABCB1, sequence (P08183 whole entry): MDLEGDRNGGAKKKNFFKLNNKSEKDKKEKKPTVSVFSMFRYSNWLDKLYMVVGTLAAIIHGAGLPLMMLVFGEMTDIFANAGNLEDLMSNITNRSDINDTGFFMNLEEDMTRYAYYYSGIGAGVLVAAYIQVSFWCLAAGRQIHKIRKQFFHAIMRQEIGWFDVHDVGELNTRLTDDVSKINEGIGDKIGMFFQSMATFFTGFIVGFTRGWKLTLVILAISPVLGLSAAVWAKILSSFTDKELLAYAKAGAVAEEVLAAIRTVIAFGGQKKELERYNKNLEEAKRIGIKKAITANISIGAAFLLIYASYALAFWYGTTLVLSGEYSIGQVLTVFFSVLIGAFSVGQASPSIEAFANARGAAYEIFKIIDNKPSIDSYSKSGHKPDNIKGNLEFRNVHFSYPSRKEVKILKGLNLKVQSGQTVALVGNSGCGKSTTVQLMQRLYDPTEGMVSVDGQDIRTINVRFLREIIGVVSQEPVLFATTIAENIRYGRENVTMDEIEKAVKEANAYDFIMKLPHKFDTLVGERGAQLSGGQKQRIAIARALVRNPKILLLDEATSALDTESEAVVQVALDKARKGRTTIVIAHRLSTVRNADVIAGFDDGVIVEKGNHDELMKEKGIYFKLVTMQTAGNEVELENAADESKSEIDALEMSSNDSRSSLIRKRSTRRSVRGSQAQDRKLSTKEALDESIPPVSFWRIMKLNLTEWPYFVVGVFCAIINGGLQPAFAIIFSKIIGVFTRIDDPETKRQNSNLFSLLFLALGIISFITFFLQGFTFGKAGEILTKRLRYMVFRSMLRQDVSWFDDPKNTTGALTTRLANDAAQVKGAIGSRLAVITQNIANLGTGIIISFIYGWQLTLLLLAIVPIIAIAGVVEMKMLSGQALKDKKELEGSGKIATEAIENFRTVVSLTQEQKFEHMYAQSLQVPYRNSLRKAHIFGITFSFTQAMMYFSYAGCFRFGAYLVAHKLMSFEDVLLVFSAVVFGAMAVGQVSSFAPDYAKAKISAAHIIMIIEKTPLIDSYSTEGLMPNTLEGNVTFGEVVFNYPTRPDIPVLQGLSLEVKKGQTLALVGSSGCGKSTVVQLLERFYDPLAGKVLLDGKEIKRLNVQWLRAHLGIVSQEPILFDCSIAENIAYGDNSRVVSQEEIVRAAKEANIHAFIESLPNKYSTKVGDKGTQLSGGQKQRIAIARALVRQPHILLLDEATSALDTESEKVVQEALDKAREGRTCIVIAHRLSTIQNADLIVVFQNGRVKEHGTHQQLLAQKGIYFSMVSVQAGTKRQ
Multidrug resistance-associated protein 1, sequence (P33527 whole entry): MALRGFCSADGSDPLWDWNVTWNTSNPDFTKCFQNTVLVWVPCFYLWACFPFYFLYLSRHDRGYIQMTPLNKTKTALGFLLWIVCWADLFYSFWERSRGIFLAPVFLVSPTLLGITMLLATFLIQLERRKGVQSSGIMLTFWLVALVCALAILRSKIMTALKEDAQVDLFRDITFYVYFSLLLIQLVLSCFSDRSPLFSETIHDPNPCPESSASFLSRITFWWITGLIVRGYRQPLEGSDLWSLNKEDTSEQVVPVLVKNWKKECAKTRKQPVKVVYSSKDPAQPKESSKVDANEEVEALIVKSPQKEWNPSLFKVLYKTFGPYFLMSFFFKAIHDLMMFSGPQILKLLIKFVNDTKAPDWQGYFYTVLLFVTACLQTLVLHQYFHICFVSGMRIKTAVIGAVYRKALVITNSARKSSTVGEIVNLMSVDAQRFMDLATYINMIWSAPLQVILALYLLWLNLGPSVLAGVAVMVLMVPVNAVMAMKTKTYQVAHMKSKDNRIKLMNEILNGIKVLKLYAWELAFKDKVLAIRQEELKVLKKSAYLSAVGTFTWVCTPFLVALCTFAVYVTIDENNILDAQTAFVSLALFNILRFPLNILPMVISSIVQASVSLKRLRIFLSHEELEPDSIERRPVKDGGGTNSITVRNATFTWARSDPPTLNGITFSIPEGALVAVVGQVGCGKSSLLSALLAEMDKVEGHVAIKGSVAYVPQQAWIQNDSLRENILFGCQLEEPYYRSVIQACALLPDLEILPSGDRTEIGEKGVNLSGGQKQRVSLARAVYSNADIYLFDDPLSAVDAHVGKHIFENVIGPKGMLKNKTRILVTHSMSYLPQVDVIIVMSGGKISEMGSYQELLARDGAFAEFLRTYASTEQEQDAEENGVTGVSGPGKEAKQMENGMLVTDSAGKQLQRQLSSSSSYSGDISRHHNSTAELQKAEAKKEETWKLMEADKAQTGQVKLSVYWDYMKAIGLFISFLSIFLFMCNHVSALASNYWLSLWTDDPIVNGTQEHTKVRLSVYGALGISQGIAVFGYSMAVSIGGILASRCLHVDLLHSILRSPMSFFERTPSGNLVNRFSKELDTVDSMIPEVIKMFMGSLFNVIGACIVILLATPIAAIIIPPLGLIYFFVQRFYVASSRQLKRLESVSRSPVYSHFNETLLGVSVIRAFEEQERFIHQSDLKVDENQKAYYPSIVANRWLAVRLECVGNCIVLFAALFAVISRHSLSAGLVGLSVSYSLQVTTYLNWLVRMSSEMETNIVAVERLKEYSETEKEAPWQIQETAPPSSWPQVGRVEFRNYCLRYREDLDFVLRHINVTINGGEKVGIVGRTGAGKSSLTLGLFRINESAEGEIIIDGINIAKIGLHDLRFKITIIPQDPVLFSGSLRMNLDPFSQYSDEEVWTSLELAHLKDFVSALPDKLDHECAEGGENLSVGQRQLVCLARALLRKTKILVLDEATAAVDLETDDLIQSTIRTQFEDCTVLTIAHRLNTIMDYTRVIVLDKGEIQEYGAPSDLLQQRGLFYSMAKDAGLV

SMILES | EC50 [1] [µM] | Activity [2] | EC50 [3] [µM] | Activity [4] [%]
Cc1c(S(=O)(=O)c2ccccc2)no[n+]1[O-] | > 100 | – | – | –
CCCCCCOc1nonc1S(=O)(=O)c1ccccc1 | 32.2 | – | – | –
O=S(=O)(c1ccccc1)c1no[n+]([O-])c1-c1ccccc1 | 46 | – | – | –
COc1c(-c2ccccc2)no[n+]1[O-] | > 100 | – | – | –
CCCCOc1no[n+]([O-])c1S(=O)(=O)c1ccccc1 | 2.26 | Active | 7.61 | –
CCOc1no[n+]([O-])c1S(=O)(=O)c1ccccc1 | 12 | – | 49.1 | –
[O-][n+]1onc(-c2ccccc2)c1-c1ccccc1 | > 100 | – | – | –
Cc1no[n+]([O-])c1S(=O)(=O)c1ccccc1 | 28.3 | – | – | –
CCCCCCCCCCOc1no[n+]([O-])c1S(=O)(=O)c1ccccc1 | 3.31 | – | – | –
O=S(=O)(c1ccccc1)c1c(Oc2ccccc2)no[n+]1[O-] | 20.5 | – | 13.6 | –
NC(=O)c1no[n+]([O-])c1-c1ccccc1 | > 100 | – | – | –
N#Cc1no[n+]([O-])c1S(=O)(=O)c1ccccc1 | 7.4 | – | 29.5 | –
Cc1c(-c2ccccc2)no[n+]1[O-] | > 100 | – | – | –
COc1no[n+]([O-])c1-c1ccccc1 | > 100 | – | – | –
O=S(=O)(c1ccccc1)c1no[n+]([O-])c1S(=O)(=O)c1ccccc1 | 3 | – | 15.1 | –
NC(=O)c1c(-c2ccccc2)no[n+]1[O-] | > 100 | – | – | –
CCCCCCCCOc1no[n+]([O-])c1S(=O)(=O)c1ccccc1 | 4.6 | – | – | –

SMILES | EC50 [1] [µM] | Activity [2] | EC50 [3] [µM] | Activity [4] [%]
CCCCOc1nonc1S(=O)(=O)c1ccccc1 | 49.7 | – | – | –
NS(=O)(=O)c1no[n+]([O-])c1-c1ccccc1 | > 100 | – | – | –
Nc1no[n+]([O-])c1-c1ccccc1 | > 100 | – | – | –
NC(=O)c1c(S(=O)(=O)c2ccccc2)no[n+]1[O-] | 52.6 | – | – | –
O=[N+]([O-])c1c(-c2ccccc2)n[o+]n1[O-] | 53 | – | 45 | –
NS(=O)(=O)c1c(-c2ccccc2)no[n+]1[O-] | > 100 | – | – | –
CCC(C)Oc1no[n+]([O-])c1S(=O)(=O)c1ccccc1 (stereo not drawn) | 2.23 | – | 46 | 45
O=S(=O)(c1ccccc1)c1c(-c2ccccc2)no[n+]1[O-] | 10 | – | – | –
CC1(C)CCC(C)(C)c2cc(-c3cc(-c4ccc(C(=O)O)cc4)no3)ccc21 | 1.5 | – | – | –
Cc1no[n+]([O-])c1-c1ccccc1 | > 100 | – | – | –
CCCCCCOc1no[n+]([O-])c1S(=O)(=O)c1ccccc1 | 3.35 | Active | 12 | –
CC(C)Oc1no[n+]([O-])c1S(=O)(=O)c1ccccc1 | 2.15 | – | 63 | 30
NC(=O)c1no[n+]([O-])c1S(=O)(=O)c1ccccc1 | 50 | – | 85.8 | –
N#Cc1no[n+]([O-])c1-c1ccccc1 | > 100 | – | – | –
N#Cc1c(S(=O)(=O)c2ccccc2)no[n+]1[O-] | 55.4 | – | 72 | –
Nc1c(-c2ccccc2)no[n+]1[O-] | > 100 | – | – | –
